Data published in ChEMBL document CHEMBL4196059, “Design, synthesis, and biological evaluation of stable β6.3-Helices: Discovery of non-hemolytic antibacterial peptides” (Eur J Med Chem, 2018).
pKd: −log10 of the molar value. Active and inactive are the calls of the source. The calls are words filed in the database; no cut-off is given here.

Experiments:
Pseudomonas aeruginosa = assay: Growth inhibition of Pseudomonas aeruginosa ATCC 27853 at 32 ug/ml after 18 hrs; assay type: functional; conditions: ATCC 27853, 18 h, read-out: GI
Summary of the method: (§1)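 Mid-log cultures were prepared as above and seeded at 5×10^5 CFU/mL with compound at a final 32 μg/mL, then held static at 37 °C for 18 h. Growth was read as OD600. Percent inhibition was calculated against media-only and bacteria-only controls on the same plate.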

Escherichia coli [1] = assay: Growth inhibition of Escherichia coli ATCC 25922 at 32 ug/ml after 18 hrs; assay type: functional; conditions: ATCC 25922, 18 h, read-out: GI; summary of the method: as §1
Candida albicans = assay: Growth inhibition of Candida albicans ATCC 90028 at 32 ug/ml after 24 hrs by OD530 light-scattering microspectrophotometric method; conditions: ATCC 90028, 24 h, read-out: GI
[2] = Hemolytic activity against human RBC at 50 uM after 1 hr by Drabkin's assay relative to control; assay type: ADME, cell-based, Erythrocyte; conditions: human red blood cells (erythrocytes), read-out: Activity
Cryptococcus neoformans = assay: Growth inhibition of Cryptococcus neoformans H99 ATCC 208821 at 32 ug/ml after 24 hrs by resazurin dye-based microspectrophotometric assay; assay type: functional; conditions: var. grubii H99 ATCC 208821, 24 h, read-out: GI
Summary of the method: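 Yeasts were grown 3 days on YPD agar at 30 °C, suspended from five colonies and diluted in YNB broth to a final 2.5×10^3 CFU/mL. Compound at a final 32 μg/mL; incubated 24 h at 35 °C without shaking. C. albicans was read at OD530. C. neoformans was read as OD600–570 after resazurin (0.001% final) and a further 2 h at 35 °C. Fluconazole was the standard.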

[3] = Hemolytic activity against human RBC at 0.39 uM after 1 hr by Drabkin's assay relative to control; assay type: ADME, cell-based, Erythrocyte; conditions: human red blood cells (erythrocytes), read-out: Activity
[4] = Hemolytic activity against human RBC at 3.125 uM after 1 hr by Drabkin's assay relative to control; assay type: ADME, cell-based, Erythrocyte; conditions: human red blood cells (erythrocytes), read-out: Activity
[5] = Hemolytic activity against human RBC at 0.78 uM after 1 hr by Drabkin's assay relative to control; assay type: ADME, cell-based, Erythrocyte; conditions: human red blood cells (erythrocytes), read-out: Activity
Klebsiella pneumoniae [6] = assay: Growth inhibition of multidrug-resistant Klebsiella pneumoniae ATCC 700603 at 32 ug/ml after 18 hrs; assay type: functional; conditions: ATCC 700603, 18 h, read-out: GI
Summary of the method: (§2)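 Mid-log cultures in cation-adjusted Mueller Hinton broth were added at 5×10^5 CFU/mL to wells at a final compound concentration of 32 μg/mL. Plates stood at 37 °C for 18 h. Growth was read by OD600, and % inhibition was computed against media-only and untreated-bacteria controls.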

[7] = Hemolytic activity against human RBC at 1.56 uM after 1 hr by Drabkin's assay relative to control; assay type: ADME, cell-based, Erythrocyte; conditions: human red blood cells (erythrocytes), read-out: Activity
[8] = Hemolytic activity against human RBC at 6.25 uM after 1 hr by Drabkin's assay relative to control; assay type: ADME, cell-based, Erythrocyte; conditions: human red blood cells (erythrocytes), read-out: Activity
Acinetobacter baumannii [9] = assay: Growth inhibition of Acinetobacter baumannii ATCC 19606 at 32 ug/ml after 18 hrs; assay type: functional; conditions: ATCC 19606 = CIP 70.34 = JCM 6841, 18 h, read-out: GI; summary of the method: as §1
Erythrocyte = assay: Hemolytic activity against human RBC after 1 hr by Drabkin's assay; assay type: ADME, cell-based
Staphylococcus aureus [10] = assay: Growth inhibition of methicillin-resistant Staphylococcus aureus ATCC 43300 at 32 ug/ml after 18 hrs; assay type: functional; conditions: ATCC 43300, 18 h, read-out: GI; summary of the method: as §2
[11] = Hemolytic activity against human RBC at 25 uM after 1 hr by Drabkin's assay relative to control; assay type: ADME, cell-based, Erythrocyte; conditions: human red blood cells (erythrocytes), read-out: Activity
[12] = Induction of pore formation in DOPC vesicles at 20 uM after 3 hrs by carboxyfluorescein dye leakage assay; conditions: in the assay text read “after 3 mins” for “after 3 hrs”
Summary of the method: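 POPC or DOPC liposomes were hydrated in 10 mM HEPES, 100 mM KCl, pH 7.4, containing 50 mM carboxyfluorescein. Size was checked by dynamic light scattering, and vesicles were used at 2.2×10^10 per mL. Peptide at 20 μM was equilibrated with vesicles for 3 min, and dye leakage was measured.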

Lipid bilayer [13] = assay: Binding affinity to POPC vesicles by surface plasmon resonance spectroscopy
Summary of the method: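 SPR on a dextran chip carrying immobilized POPC liposomes, with running buffer of 10 mM HEPES and 100 mM KCl at pH 7.4. Peptides in PBS were flowed at 25 μL/min at 10–1000 μM, with reference-subtracted response units. KD and Rmax were fitted from maximum response versus concentration. Regeneration used 20 mM CHAPS followed by fresh liposomes.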

[14] = Hemolytic activity against human RBC at 12.5 uM after 1 hr by Drabkin's assay relative to control; assay type: ADME, cell-based, Erythrocyte; conditions: human red blood cells (erythrocytes), read-out: Activity
[15] = Induction of pore formation in DOPC vesicles at 20 uM after 3 mins by carboxyfluorescein dye leakage assay
Lipid bilayer [16] = assay: Induction of pore formation in POPC vesicles at 20 to 100 uM after 3 mins by carboxyfluorescein dye leakage assay
Escherichia coli [17] = assay: Antibacterial activity against Escherichia coli ATCC 25922 after 18 hrs by non-binding surface 96-well plate-based method; assay type: functional
Summary of the method: (§3)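 Cultured in cation-adjusted Mueller Hinton broth at 37 °C for 12 h, diluted 40-fold and grown 1.5–3 h to mid-log. Seeded at 5×10^5 CFU/mL over a 12-point dose response in non-binding surface and polystyrene 96-well plates, duplicates (n=2). Incubated static at 37 °C for 18 h. MIC read from OD600 light scattering; colistin and vancomycin as standards.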

Staphylococcus aureus [18] = assay: Antibacterial activity against methicillin-resistant Staphylococcus aureus ATCC 43300 after 18 hrs by non-binding surface 96-well plate-based method; assay type: functional
Summary of the method: (§4)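 Strains grown in cation-adjusted Mueller Hinton broth at 37 °C for 12 h, diluted 40-fold and regrown 1.5–3 h to mid-log. Inoculum was 5×10^5 CFU/mL in 12-point dose response, in non-binding surface or polystyrene plates, in duplicate. Plates stood at 37 °C for 18 h. MIC was read by OD600.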

Acinetobacter baumannii [19] = assay: Antibacterial activity against Acinetobacter baumannii ATCC 19606 after 18 hrs by non-binding surface 96-well plate-based method; assay type: functional; conditions: ATCC 19606 = CIP 70.34 = JCM 6841; summary of the method: as §4
Klebsiella pneumoniae [20] = assay: Antibacterial activity against multidrug-resistant Klebsiella pneumoniae ATCC 700603 after 18 hrs by non-binding surface 96-well plate-based method; assay type: functional; summary of the method: as §4
Klebsiella pneumoniae [21] = assay: Antibacterial activity against multidrug-resistant Klebsiella pneumoniae ATCC 700603 after 18 hrs by polystyrene 96-well plate-based method; assay type: functional; summary of the method: as §4
Escherichia coli [22] = assay: Antibacterial activity against Escherichia coli ATCC 25922 after 18 hrs by polystyrene 96-well plate-based method; assay type: functional; summary of the method: as §4
Acinetobacter baumannii [23] = assay: Antibacterial activity against Acinetobacter baumannii ATCC 19606 after 18 hrs by polystyrene 96-well plate-based method; assay type: functional; conditions: ATCC 19606 = CIP 70.34 = JCM 6841; summary of the method: as §3
Staphylococcus aureus [24] = assay: Antibacterial activity against methicillin-resistant Staphylococcus aureus ATCC 43300 after 18 hrs by polystyrene 96-well plate-based method; assay type: functional; summary of the method: as §4

Row | Molecule | inhibition of growth at 32 µg/mL (Pseudomonas aeruginosa) | inhibition of growth at 32 µg/mL (Escherichia coli [1]) | inhibition of growth at 32 µg/mL (Candida albicans) | hemolysis at 1 h, 50 µM [2] | inhibition of growth at 32 µg/mL (Cryptococcus neoformans) | hemolysis at 1 h, 0.39 µM [3] | hemolysis at 1 h, 3.125 µM [4] | hemolysis at 1 h, 0.78 µM [5] | inhibition of growth at 32 µg/mL (Klebsiella pneumoniae [6]) | hemolysis at 1 h, 1.56 µM [7] | hemolysis at 1 h, 6.25 µM [8] | inhibition of growth at 32 µg/mL (Acinetobacter baumannii [9]) | Activity (Erythrocyte) | inhibition of growth at 32 µg/mL (Staphylococcus aureus [10]) | hemolysis at 1 h, 25 µM [11] | pKd (Lipid bilayer [13]) | Rmax (Lipid bilayer [13]) | hemolysis at 1 h, 12.5 µM [14] | further results
1 | CC(C)(C)OC(=O)[C@@H]1CCCN1C(=O)N1CCCN1C(=O)[C@@H]1CCCN1C(=O)N1CCCN1C(=O)[C@@H]1CCCN1C(=O)N1CCCN1C(=O)[C@@H]1CCCN1C(=O)N1CCCN1C(=O)[C@@H]1CCCN1C(=O)N1CCCN1C(=O)[C@@H]1CCCN1C(=O)N1CCCN1C(=O)[C@@H]1CCCN1C(=O)N1CCCN1C(=O)[C@@H]1CCCN1C(=O)N1CCCN1C(=O)OCc1ccccc1 | -6.76% | -1.93% | 5.75% | -0.73% | -8.19% | 0.08% | -0.12% | 0.04% | -1.93% | -0.24% | -0.37% | 15.9% | Dose-dependent effect | 20.5% | -0.41% | 2.59 | 2640 | -0.04% | Activity [12]: inactive
2 | O=C(NCCO)[C@@H]1CCCN1C(=O)N1CCCN1C(=O)[C@@H]1CCCN1C(=O)N1CCCN1C(=O)[C@@H]1CCCN1C(=O)N1CCCN1C(=O)[C@@H]1CCCN1C(=O)N1CCCN1C(=O)[C@@H]1CCCN1C(=O)N1CCCN1C(=O)[C@@H]1CCCN1C(=O)N1CCCN1C(=O)[C@@H]1CCCN1C(=O)N1CCCN1C(=O)[C@@H]1CCCN1C(=O)N1CCCN1C(=O)OCc1ccccc1 | -2.74% | 11.3% | 4.99% | -0.04% | -4.06% | -0.04% | 0.15% | 0.15% | 11.3% | 0.02% | -0.11% | 36.2% | Dose-dependent effect | 11.8% | -0.04% | 3.43 | 601 | -0.04% | Activity [15]: 13%; Activity (Lipid bilayer [16]): inactive
3 | COLISTIN | – | – | – | – | – | – | – | – | – | – | – | – | – | – | – | – | – | – | MIC (Escherichia coli [17]): 0.016 µg/mL; MIC (Staphylococcus aureus [18]): > 32 µg/mL; MIC (Acinetobacter baumannii [19]): 0.06 to 0.125 µg/mL; MIC (Klebsiella pneumoniae [20]): 0.06 µg/mL; MIC (Klebsiella pneumoniae [21]): 0.25 µg/mL; MIC (Escherichia coli [22]): 0.125 µg/mL; MIC (Acinetobacter baumannii [23]): 1 µg/mL; MIC (Staphylococcus aureus [24]): > 32 µg/mL
